Reference: ChEMBL document CHEMBL5532699, “Design, docking optimization, and evaluation of biotin-PEG4-1,8-naphthalimide as a potent and safe antitumor agent with dual targeting of ferroptosis and DNA” (RSC Med Chem, 2024)

Legend:
[1] = Toxicity in nude mouse xenografted with human U-251 cells assessed as decrease in animal movement at 25 mg/kg, ip administered once every two days for 21 days; type: organism-based; conditions: in vivo, 504 h, time 21 day
Outline: (§1)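 1×10^6 tumor cells injected s.c. into the right flank of nude mice. At mean tumor volume 60–80 mm³, animals randomized to vehicle or treatment groups (n = 6). Compound in 5% v/v DMSO/saline given i.p. every 2 days. Tumor size and weight recorded; volume = lw²/2 from length and width. Body weight tracked as the systemic toxicity index.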

[2] = Toxicity in nude mouse xenografted with human U-251 cells assessed as decrease in body weight at 25 mg/kg, ip administered once every two days for 21 days; type: organism-based; conditions: in vivo, 504 h, time 21 day; outline: as §1
[3] = tested on: U-251; test: Antitumor activity against human U-251 cells xenografted in nude mouse assessed as tumor inhibition ratio at 25 mg/kg, ip administered once every two days for 21 days relative to control; type: functional; conditions: U-251, 504 h, time 21 day; outline: as §1
[4] = tested on: U-251; test: Antiproliferative activity against human U-251 cells incubated for 48 hrs by MTT assay; type: functional, cell-based; conditions: U-251, 48 h
Outline: (§2)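 Monolayer cells in DMEM with 10% FBS, penicillin and streptomycin, 37°C, 5% CO2. Exponentially growing cells were seeded in 96-well plates and exposed to compound for 48 h. MTT was then added for 4 h at 37°C. Medium was removed, formazan dissolved in DMSO, and OD read at 490 nm. Each plate had five replicate wells, and assays were repeated three times per line.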

[5] = Cytotoxicity against HK-2 cells incubated for 48 hrs by MTT assay; type: toxicity, cell-based; conditions: human; outline: as §2
[6] = tested on: A549; test: Antiproliferative activity against human A549 cells incubated for 48 hrs by MTT assay; type: functional, cell-based; conditions: A549, 48 h; outline: as §2
[7] = Cytotoxicity against HUVEC cells incubated for 48 hrs by MTT assay; type: toxicity, cell-based; conditions: human; outline: as §2
[8] = tested on: HCT-116; test: Antiproliferative activity against human HCT-116 cells incubated for 48 hrs by MTT assay; type: functional, cell-based; conditions: HCT-116, 48 h; outline: as §2
[9] = tested on: MDA-MB-231; test: Antiproliferative activity against human MDA-MB-231 cells incubated for 48 hrs by MTT assay; type: functional, cell-based; conditions: MDA-MB-231, 48 h; outline: as §2
[10] = tested on: T-24; test: Antiproliferative activity against human T24 cells incubated for 48 hrs by MTT assay; type: functional, cell-based; conditions: T-24, 48 h; outline: as §2
[11] = tested on: U-251; test: Antitumor activity against human U-251 cells xenografted in nude mouse assessed as tumor inhibition ratio at 10 mg/kg, ip administered once every two days for 21 days relative to control; type: functional; conditions: U-251, 504 h, time 21 day
Outline: (§3)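 1×10^6 tumour cells were injected subcutaneously into the right flank of nude mice. At a mean tumour volume of 60–80 mm³, mice were randomised into solvent control and treated groups (n = 6). Compound in 5% v/v DMSO/saline was given i.p. every 2 days. Tumour length and width were measured, V = lw²/2, and tumour weight was recorded.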

[12] = Toxicity in nude mouse xenografted with human U-251 cells assessed as decrease in animal movement at 10 mg/kg, ip administered once every two days for 21 days; type: organism-based; conditions: in vivo, 504 h, time 21 day
[13] = Toxicity in nude mouse xenografted with human MGC-803 cells assessed as pathological changes in heart at 5 mg/kg, ip administered once every two days for 21 days by H and E staining based analysis; type: organism-based; conditions: in vivo, 504 h, time 21 day
Outline: (§4)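 Major organs from MGC-803 xenograft nude mice (i.p. dosing in 5% DMSO/saline every 2 days, n = 6) were stained with haematoxylin-eosin and examined at 200×.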

[14] = tested on: MGC-803; test: Antiproliferative activity against human MGC-803 cells incubated for 48 hrs by MTT assay; type: functional, cell-based; conditions: MGC-803, 48 h
Outline: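 Cells kept as monolayers in DMEM with 10% FBS, streptomycin and penicillin, 37°C, 5% CO₂. Exponentially growing cells seeded in 96-well plates, exposed 48 h, then MTT (10 mg/mL stock) for 4 h at 37°C. Medium removed, formazan dissolved in DMSO, OD read at 490 nm. Five wells per condition; each cell line run three times.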

[15] = Toxicity in nude mouse xenografted with human MGC-803 cells assessed as pathological changes in lung at 5 mg/kg, ip administered once every two days for 21 days by H and E staining based analysis; type: organism-based; conditions: in vivo, 504 h, time 21 day; outline: as §4
[16] = Toxicity in nude mouse xenografted with human MGC-803 cells assessed as pathological changes in spleen at 5 mg/kg, ip administered once every two days for 21 days by H and E staining based analysis; type: organism-based; conditions: in vivo, 504 h, time 21 day; outline: as §4
[17] = Metabolic stability in male CD-1 mouse liver microsomes assessed as half life at 2 uM incubated for 60 min in the presence of NADPH by LC-MS/MS analysis; type: ADME, Microsome
Outline: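 Male CD-1 mouse liver microsomes at 0.5 mg/mL final in 100 mM phosphate buffer, pH 7.4. Mixture was preincubated with 1 mM NADPH (PBS only for the negative control) for 10 min at 37°C. Reaction was started with test compound at 2 µM final. Aliquots were taken at 0.5, 15, 30, 45 and 60 min into cold methanol with internal standard, centrifuged, and the supernatant analysed by LC-MS/MS.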

[18] = tested on: MGC-803; test: Antitumor activity against human MGC-803 cells xenografted in nude mouse assessed as tumor inhibition ratio at 5 mg/kg, ip administered once every two days for 21 days relative to control; type: functional; conditions: MGC-803, 504 h, time 21 day; outline: as §3
[19] = Toxicity in nude mouse xenografted with human MGC-803 cells assessed as pathological changes in liver at 5 mg/kg, ip administered once every two days for 21 days by H and E staining based analysis; type: organism-based; conditions: in vivo, 504 h, time 21 day; outline: as §4
[20] = Toxicity in nude mouse xenografted with human U-251 cells assessed as decrease in body weight at 10 mg/kg, ip administered once every two days for 21 days; type: organism-based; conditions: in vivo, 504 h, time 21 day
Outline: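 Subcutaneous xenograft in nude mice (1×10^6 cells, right flank). At 60–80 mm³, mice were randomised (n = 6 per group) to solvent control or treatment. Compound in 5% v/v DMSO/saline was given i.p. once every 2 days. Body weight was recorded as the indicator of systemic toxicity.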

[21] = tested on: U-251; test: Antitumor activity against human U-251 cells xenografted in nude mouse assessed as tumor inhibition ratio at 5 mg/kg, ip administered once every two days for 21 days relative to control; type: functional; conditions: U-251, 504 h, time 21 day; outline: as §1

| SMILES | IC50 [4] [µM] | IC50 at 48 h [5] [µM] | IC50 [6] [µM] | IC50 at 48 h [7] [µM] | IC50 [8] [µM] | IC50 [9] [µM] | IC50 [10] [µM] | inhibition in vivo at 5 mg/kg [18] [%] | further results |
| --- | --- | --- | --- | --- | --- | --- | --- | --- | --- |
| Cn1nnc2c(C(N)=O)ncn2c1=O [TEMOZOLOMIDE] | > 50 | – | – | – | – | – | – | – | Activity [1]: Toxic; Activity [2]: Toxic; inhibition in vivo at 25 mg/kg [3]: 74.2% |
| CN(C)CCN1C(=O)c2cccc3cc([N+](=O)[O-])cc(c23)C1=O [MITONAFIDE] | 9.68 | 2.13 | 3.6 | 5.9 | 12.2 | 7.59 | – | – | – |
| CN(C)CCN1C(=O)c2cccc3c(N4CCNCC4)ccc(c23)C1=O | 10.5 | 6.38 | 13.5 | 1.99 | 7.15 | 0.96 | 5.86 | 40.3 | inhibition in vivo at 10 mg/kg [11]: 71.5%; Activity [12]: Toxic; Activity [13]: Non-Toxic; IC50 [14]: 1.72 µM; Activity [15]: Non-Toxic; Activity [16]: Non-Toxic; half-life at 2 µM [17]: > 3.08 h; Activity [19]: Non-Toxic; Activity [20]: Toxic |
| CN(C)CCN1C(=O)c2cccc3cc(N)cc(c23)C1=O [AMONAFIDE] | > 50 | 27.2 | 12.4 | 21.9 | 25.7 | 21.1 | 7.94 | 42.2 | inhibition in vivo at 5 mg/kg [21]: 35.4% |
